hERG protect – shields human hERG channel from block by proarrhythmic agents. CHO-hERG, FluxOR thallium flux, dofetilide IC70 present. activation (rescue from dofetilide block), less the hit threshold, % at 10 µM. 310,000 compounds, 0.51% hits;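 active means activation above the mean of controls blocked by dofetilide plus 5 SD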;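 further: thallium influx through hERG after potassium depolarization seen as dye fluorescence rise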
KCNQ1 block – inhibitors of human KCNQ1 potassium channel; P51787; CHO-K1 KCNQ1, FluxOR thallium flux fluorescence; active compounds read high; B-score at 10 µM; 310,000 compounds, 1.3% hits; AID 2642;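 active means compounds whose thallium flux B-score, printed positive for inhibition, exceeds three library SD while starting fluorescence stays within three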;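 further: channel opened by potassium depolarization with thallium stimulus after 20 min compound exposure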
KCNK9 block – human KCNK9 channel inhibition. AID 488922. 310,000 compounds, 1.2% hits. HEK293 KCNK9, FluxOR thallium flux fluorescence; active compounds read low. B-score at 10 µM. Q9NPC2;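 active means ratio B-score over 3 SD below the library mean, with starting fluorescence within 5 SD of its mean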;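 further: negative B-score means less thallium flux so channel inhibition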
KCNQ1 pot – potentiates or activates the human KCNQ1 potassium channel; B-score at 10 µM; P51787; AID 2648; 310,000 compounds, 0.35% hits; CHO-K1 KCNQ1, thallium flux FluxOR fluorescence; active compounds read high;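 active means fluorescence ratio B-score, a plate-corrected score, at least three library SD, with initial intensity B-score within 5 SD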
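Assay system: stable KCNQ1 CHO-K1 line; medium: assay buffer, equal DMSO in all wells; timing: 90 min dye loading and 20 min compound exposure, both at room temperature; technique: kinetic FluxOR thallium fluorescence, 10-s 1-Hz baseline, 110-s post-stimulus read; read-out basis: B score of baseline-normalized fluorescence ratio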
KCNK3 block – human KCNK3 channel inhibition, primary screen; CHO-KCNK3 thallium flux, FluxOR fluorescence; active compounds read low; B-score at 10 µM; 340,000 compounds, 0.84% hits;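 active means B-score under library mean minus 4 SD, starting fluorescence ratio at most library mean plus 5 SD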;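 further: more negative B-score means stronger inhibition of thallium flux through KCNK3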
KCC2 mod – modulates chloride dependent transport by human KCC2; KCC2 cells, thallium flux FluoZin-2 fluorescence; B-score of Tl+ flux slope (higher = more flux/activation; lower = inhibition) at 10 µM; AID 1456; 190,000 compounds, 2.2% hits; Q9H2X9;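 active means thallium flux slope and its plate-corrected score both differing from the plate sample mean at a set confidence after two filtering rounds, in either direction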;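 further: slope of fluorescence scaled to starting intensity during 10 to 20 s after thallium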
Target sequence (Q9H2X9 whole entry, looked up): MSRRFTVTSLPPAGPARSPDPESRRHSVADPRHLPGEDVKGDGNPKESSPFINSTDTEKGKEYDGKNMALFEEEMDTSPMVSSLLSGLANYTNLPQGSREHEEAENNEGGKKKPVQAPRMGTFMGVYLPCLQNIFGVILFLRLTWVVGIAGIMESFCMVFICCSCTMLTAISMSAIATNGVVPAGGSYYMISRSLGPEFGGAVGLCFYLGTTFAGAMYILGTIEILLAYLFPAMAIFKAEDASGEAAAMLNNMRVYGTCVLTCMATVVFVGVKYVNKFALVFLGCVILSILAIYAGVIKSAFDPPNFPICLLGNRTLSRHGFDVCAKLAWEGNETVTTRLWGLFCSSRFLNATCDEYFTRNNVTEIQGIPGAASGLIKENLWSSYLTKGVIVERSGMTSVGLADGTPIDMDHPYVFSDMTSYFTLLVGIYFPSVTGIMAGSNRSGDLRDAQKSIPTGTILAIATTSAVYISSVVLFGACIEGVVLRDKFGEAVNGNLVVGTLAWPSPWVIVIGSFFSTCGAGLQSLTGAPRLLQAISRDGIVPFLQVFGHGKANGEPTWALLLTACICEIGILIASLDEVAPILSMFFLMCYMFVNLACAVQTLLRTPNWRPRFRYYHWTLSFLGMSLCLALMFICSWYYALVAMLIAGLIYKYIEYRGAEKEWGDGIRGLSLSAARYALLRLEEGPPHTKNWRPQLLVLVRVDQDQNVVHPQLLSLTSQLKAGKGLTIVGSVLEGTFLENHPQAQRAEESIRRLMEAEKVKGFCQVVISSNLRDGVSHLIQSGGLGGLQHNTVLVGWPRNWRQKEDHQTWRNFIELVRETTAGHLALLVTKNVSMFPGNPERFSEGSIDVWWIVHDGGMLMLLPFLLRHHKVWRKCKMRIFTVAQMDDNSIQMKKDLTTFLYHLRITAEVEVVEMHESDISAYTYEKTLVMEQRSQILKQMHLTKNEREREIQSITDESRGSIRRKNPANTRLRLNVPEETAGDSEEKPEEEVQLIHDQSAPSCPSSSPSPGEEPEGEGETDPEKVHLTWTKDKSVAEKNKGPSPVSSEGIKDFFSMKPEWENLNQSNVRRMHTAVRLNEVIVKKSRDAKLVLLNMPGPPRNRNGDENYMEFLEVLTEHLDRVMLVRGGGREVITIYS
KCC2 sec1 – KCC2 (human) modulation, secondary assay. shares compounds with KCC2 mod. HEK293-KCC2, thallium flux, FluoZin2 fluorescence; active compounds read high. normalised thallium flux (F/F0 slope) at 10 µM. 3,700 compounds, 15% hits. AID 1713;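 active means thallium flux slope above the same plate's solvent-only control mean plus 3 SD; inconclusive means the two replicate wells disagree; inactive means no significant difference from solvent-only control wells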
KCC2 bumet counter – bumetanide-insensitive thallium flux in KCC2 cells with ouabain, counter-screen; HEK293-KCC2 + bumetanide/ouabain, thallium flux FluoZin2; active compounds read high; 3,700 compounds, 49% hits; normalized thallium flux at 10 µM; shares compounds with KCC2 mod; AID 1714;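 active means thallium entry rate above the same plate's blocked-transporter control wells by more than 3 SD; inconclusive means the two repeat wells disagree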;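 further: raw slope of fluorescence over initial fluorescence between 10 and 20 s after thallium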
KCC2 sec2 – confirmation of human KCC2 transport modulators. 3,700 compounds, 23% hits. shares compounds with KCC2 mod. AID 1715. HEK293-KCC2, thallium flux FluoZin2 fluorescence; actives lie on both sides; F/F0 rise rate, 10–20 s post-thallium. normalized thallium flux at 10 µM;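 active means thallium flux slope more than 3 SD above or below the plate's solvent-only control mean, mostly below; inconclusive means the two repeat wells disagreed; inactive means no significant shift from solvent-only controls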;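 further: raw slope with 0.1% DMSO as baseline and bumetanide as block control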
HEK counter1 – acts in parental HEK cells, KCC2 counter-screen | shares compounds with KCC2 mod | HEK293 parental cells, thallium flux FluoZin2, ouabain; baseline-ratio fluorescence slope, 10–20 s after thallium | thallium flux rate (normalised fluorescence) at 10 µM | 3,700 compounds, 46% hits | AID 1716;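 active means thallium flux rate significantly above the same plate's solvent-only control wells, beyond their mean plus 3 SD; inconclusive means the two replicate wells gave conflicting results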
KCC2 retest ouab – KCC2 (human) modulation, ouabain retest | shares compounds with KCC2 mod | HEK293-KCC2, thallium flux FluoZin2 fluorescence; bidirectional: low = inhibitor, high = activator | raw Tl+ flux slope (below DMSO = inhibition, above = activation) at 10 µM | 3,700 compounds, 48% hits | AID 1717;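 active means thallium flux slope beyond 3 SD from same-plate DMSO control mean in most replicates, usually higher, sometimes lower; inconclusive means repeat tests gave conflicting results; inactive means no significant difference from controls in most replicates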;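 further: slope of initial-normalized fluorescence between seconds 10 and 20 after thallium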
HEK293 Tl flux2 – acts in parental HEK cells, second KCC2 counter-screen | shares compounds with KCC2 mod | HEK293 parental, thallium flux FluoZin-2 fluorescence slope | thallium flux slope at 10 µM | 3,700 compounds, 33% hits;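 active means thallium flux slope above the same plate's solvent-control mean plus 3 SD in both duplicate wells; inconclusive means duplicate wells that disagreed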;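 further: run without ouabain in cells lacking the KCC2 cotransporter; slope of fluorescence scaled to its starting value between 10 and 20 s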
* hit, by the source's call; i = inactive; ? = inconclusive; nt = no result given. Compounds with a hit are over-represented: about 4.1% of the library has one in this group of screens.

SMILES | hERG protect | KCNQ1 block | KCNK9 block | KCNQ1 pot | KCNK3 block | KCC2 mod | KCC2 sec1 | KCC2 bumet counter | KCC2 sec2 | HEK counter1 | KCC2 retest ouab | HEK293 Tl flux2
Cc1sc2ncnc(SC(C)C#N)c2c1C (stereo not drawn) | -1 | i | i | i | i | 3.8* | ? | 0.026* | 0.029 | 0.01* | ? | ?
O=C(Cc1ccccc1)Nc1cccc(-c2nnc(-c3ccco3)o2)c1 | -13 | i | i | i | i | -1.9 | 0.0052 | 0.0045 | 0.03 | 0.0068 | ? | 0.01
O=C(NCCC(=O)N1CCN(S(=O)(=O)c2ccccc2F)CC1)Nc1ccccc1 | nt | nt | nt | nt | i | nt | nt | nt | nt | nt | nt | nt
Cc1ccccc1-n1c(-c2csc(C)c2C)n[nH]c1=S | -11 | i | i | i | i | 2.4 | nt | nt | nt | nt | nt | nt
CC12CCC(O)CC1=CCC1C2CCC2(C)C(c3ccn[nH]3)CCC12 (stereo not drawn) | nt | nt | nt | nt | i | nt | nt | nt | nt | nt | nt | nt
Oc1c(N=NC(=S)Nc2ccccc2F)c2ccccc2n1Cc1ccccc1 | 59* | i | i | 10* | i | 21* | ? | 0.046* | 0.032 | ? | 0.03* | ?
COc1cc(/C=C/c2noc(-c3ccccc3O)n2)ccc1OC(C)=O | -5 | i | i | i | i | -5.5* | 0.0087 | 0.0069 | 0.03 | 0.0069 | 0.021 | 0.0088
Cc1ccccc1-n1c(-c2ccc3ccccc3n2)n[nH]c1=S | -3 | i | i | i | i | 11* | 0.011 | 0.023* | 0.035 | ? | ? | 0.013
O=C(COC(=O)c1cc[n+]([O-])cc1)Nc1cccc(F)c1 | nt | nt | nt | nt | i | nt | nt | nt | nt | nt | nt | nt
COc1cccc(CNS(=O)(=O)c2cn(C)cn2)c1 | -5 | i | i | i | i | 7.2* | 0.0062 | 0.0046 | 0.033 | 0.0076 | 0.019 | 0.011
Cc1cc(C(C)(C)C)cc(C)c1CCNC(=O)c1c(C)noc1C | nt | nt | nt | nt | i | nt | nt | nt | nt | nt | nt | nt
C=CCn1c(O)c(N=NC(=S)Nc2cccc(C)c2)c2ccccc21 | 19* | i | i | 40* | i | 82* | 0.0063 | 0.084* | 0.057* | 0.029* | 0.063* | 0.023*
S=c1[nH]nc(-c2ccc3ccccc3n2)n1-c1ccc(Cl)cc1 | -5 | i | i | i | i | 14* | 0.0069 | 0.032* | 0.043* | 0.029* | 0.037* | 0.026*
NC(=S)N=Nc1c(O)n(CC(=O)Nc2ccccc2)c2ccccc12 | -4 | i | i | i | i | nt | nt | nt | nt | nt | nt | nt
Cc1c(NC(=O)c2cccc(NC(=O)COc3cccc(Br)c3)c2)c(=O)n(-c2ccccc2)n1C | nt | nt | nt | nt | i | nt | nt | nt | nt | nt | nt | nt
O=C(NC(=S)Nc1ccc(Oc2ccccc2)cc1)c1ccc(Cl)cc1 | -3 | i | i | i | i | 31* | 0.0066 | 0.022* | ? | 0.016* | 0.028* | 0.014*
COCCNC(=O)c1cccc(OC2CCN(Cc3ccccc3C)CC2)c1 | -3 | i | i | i | i | nt | nt | nt | nt | nt | nt | nt
